Data on ten compounds can be found in publication PMC6421850 (The Journal of organic chemistry, 2018).

Like-named read-outs stand apart in the source and are kept apart here.

The test system of one data set is A549 (lung carcinoma). Briefly: Antiproliferative activity, SRB assay, A549. In kind it is cell-based, human. A general note: In SRB staining, fixed cells bind dye roughly in proportion to their protein.
For data set [1], the system named is MDA-MB-231 (triple-negative breast cancer). Description: Antiproliferative activity, SRB assay, MDA-MB-231. It counts as cell-based, human.
Data set [2] has as its system MCF-7 (estrogen receptor-positive and HER2-negative breast cancer). Description: Antiproliferative activity, SRB assay, MCF-7. In kind it is cell-based, human.
The subject of data set [3] is KB (epidermoid carcinoma of the nasopharynx). Briefly: Antiproliferative activity, SRB assay, KB. In kind it is cell-based, human. Conditions: read-out: IC50 KB.
Data set [4] deals with MDA-MB-231 cells. Description: Cell cycle analysis by flow cytometry. It counts as cell-based, human. Particulars: MDA-MB-231, 24 h; for accumulation of sub-G1 cells: dose-dependent; for effect on cell cycle progression: flow cytometry, PI staining; for propidium iodide (PI) signals: higher concentrations. The procedure, abridged: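 MDA-MB-231 cells were exposed to test compound for 24 h at the indicated concentrations, with DMSO as vehicle control. DNA content was stained with propidium iodide/RNase. Cell-cycle distribution, including the sub-G1 fraction, was read by flow cytometry.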

In data set [5] the test system is MDA-MB-231 cells. Description: Immunocytochemistry. In kind it is cell-based, human. Conditions: MDA-MB-231, 24 h. An outline of the steps:
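MDA-MB-231 cells were seeded on chamber slides 24 h before a 24 h exposure, with 0.1% DMSO as control. Cells were fixed in 4% paraformaldehyde/PBS and permeabilised with 0.5% Triton X-100. They were probed with mouse anti-α-tubulin, then FITC anti-mouse IgG, with DAPI for nuclei. Confocal projections used 12–18 sections at 0.6–1 μm intervals. Each concentration was repeated at least twice.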

Data set [6] deals with KB-VIN (P-gp-overexpressing MDR subline of KB).
Data set [7] has the same test system. Description: Antiproliferative activity, SRB assay, KB-VIN. Particulars: read-out: IC50 KB-VIN, 50% reduction relative to untreated cells.
Data set [8] concerns all tested human tumor cell lines, including MDR subline. Description: Antiproliferative activity, all tested human tumor cell lines. In kind it is cell-based. Conditions: read-out: IC50 values against all tested human tumor cell lines.
Data set [9] has as its system horse's blood (red blood cells). Description: In vitro hemolytic assay. In kind it is cell-based. Conditions: up to 500 μM.
Setting [10] is: read-out: IC50 A549, SRB assay, 50% reduction relative to untreated cells.
Where [11] appears, read: read-out: IC50 MDA-MB-231, SRB assay, 50% reduction relative to untreated cells.
Setting [12] is: read-out: IC50 MCF-7, SRB assay, 50% reduction relative to untreated cells.
[13] abbreviates: SRB assay, 50% reduction relative to untreated cells.
The mark [14] stands for this setting: Homo sapiens, A549, read-out: IC50 A549.
The mark [15] stands for this setting: Homo sapiens, MDA-MB-231, read-out: IC50 MDA-MB-231.
[16] abbreviates: Homo sapiens, MCF7, read-out: IC50 MCF-7.

With `C=CC(=C)CC[C@]1(C)[C@H](C)C[C@H](OC)[C@@]23C(=C[C@H](OC(=O)C(C)C)C[C@@H]12)[C@@H](OC(C)=O)O[C@H]3OC(C)=O` [Compound 3, (2R,5S,6S,8R,9R,10S,18R,19S)-18,19-di-O-acetyl-18,19-epoxy-6-methoxy-2-isobutanoyloxycleroda-3,13(16),14-triene], the IC50 (commonly the midpoint of a concentration-inhibition curve) in the data set on A549 (lung carcinoma) (setting [10]) worked out at 0.47 µM; in data set [1] (setting [11]), 0.49 µM; in data set [2] (setting [12]), 0.5 µM; in data set [3] (setting [13]), 0.45 µM; in [6] it was 0.49 µM. Moreover, the “accumulation of sub-G1 cells” value with MDA-MB-231 cells [4] was “significant accumulations of sub-G1 cells”. Also, the “effect on cell cycle progression” value in the data set with MDA-MB-231 cells [4] was “no effect on cell cycle progression”. The “cell morphology (microtubules, chromatin)” value in the data set with MDA-MB-231 cells [5] (1.5 μM (3-fold IC50)) was “normal morphology with intact nuclei and a clear microtubule network”; in the data set on MDA-MB-231 cells [5] (4.9 μM (10-fold IC50)), “fragmented and dispersed chromatin (arrowhead) with an apoptotic microtubule array”. Besides, in the data set on MDA-MB-231 cells [5] (1.5 and 4.9 μM), the induction of apoptosis entry was “induced apoptosis in a dose-dependent manner”.
Regarding `C=CC(=C)CCC1(C)C(C)CC(O)C23C(=CC(OC(=O)C(C)CC)CC12)C(OC(C)=O)OC3OC(C)=O` (stereo not drawn) [Compound 17, 18,19-di-O-acetyl-18,19-epoxy-6-hydroxy-2-(2′-methylbutanoyloxy)cleroda-3,13-(16),14-triene], the IC50 with A549 (lung carcinoma) (setting [10]) was determined as 4.15 µM; in data set [1] (setting [11]), 0.54 µM; in [2] (setting [12]) it was 0.89 µM; in data set [3] (setting [13]), 0.73 µM; in [7] it was 4.07 µM. For the same compound, the “accumulation of sub-G1 cells” value with MDA-MB-231 cells [4] is listed as “significant accumulations of sub-G1 cells”. The “effect on cell cycle progression” value in the data set with MDA-MB-231 cells [4] was “no effect on cell cycle progression”. Further, in the data set with MDA-MB-231 cells [4], the “propidium iodide (PI) signals” value is “decreased unusually and dramatically in all cells”.
As for `C=CC(=C)CC[C@]1(C)[C@H](C)C[C@H](OC(=O)CCCCC)[C@@]23C(=C[C@H](O)C[C@@H]12)[C@@H](OC(C)=O)O[C@H]3OC(C)=O` [Compound 14, (2R,5S,6S,8R,−9R,10S,18R,19S)-18,19-di-O-acetyl-18,19-epoxy-2-hydroxy-6-hexanoyloxycleroda-3,13(16),14-triene], the IC50 with A549 (lung carcinoma) (setting [10]) worked out at 4.76 µM; in data set [1] (setting [11]), 4.73 µM; in data set [2] (setting [12]), 5.19 µM; in [3] (setting [13]), 4.74 µM; in data set [7], 4.88 µM.
`C=CC(=C)CC[C@]1(C)[C@H](C)C[C@H](OC)[C@@]23C(=C[C@H](OC(=O)[C@@H](C)CC)C[C@@H]12)[C@@H](OC(C)=O)O[C@H]3OC(C)=O` [Compound 6, (2R,5S,6S,−8R,9R,10S,18R,19S)-18,19-di-O-acetyl-18,19-epoxy-6-methoxy-2-(2′-methylbutanoyloxy)-cleroda-3,13(16),14-triene]: the half-maximal inhibitory concentration (IC50) in the data set on A549 (lung carcinoma) (setting [10]) was determined as 5.04 µM; in data set [1] (setting [11]), 4.9 µM; in data set [2] (setting [12]), 5.82 µM; in [3] (setting [13]) it was 5.23 µM; in data set [7], 5.19 µM.
For the compound `CC(=O)O[C@H]1C(=O)[C@@]2(C)[C@H]([C@H](OC(=O)c3ccccc3)[C@]3(O)C[C@H](OC(=O)[C@H](O)[C@@H](NC(=O)c4ccccc4)c4ccccc4)C(C)=C1C3(C)C)[C@]1(OC(C)=O)CO[C@@H]1C[C@@H]2O` [Paclitaxel, reference compound], the IC50 with A549 (lung carcinoma) (setting [14]) amounted to 0.00653 µM; in [1] (setting [15]), 0.00836 µM; in data set [2] (setting [16]), 0.0121 µM; in [3] (Homo sapiens), 0.00707 µM.
Turning to `C=CC(=C)CC[C@]1(C)[C@H]2C[C@@H](OC(=O)C(C)CC)C=C3[C@H](OC(C)=O)O[C@H](OC(C)=O)[C@@]32[C@H](O)C[C@@H]1C` (stereo partly drawn) [Compound 18, caseamembrin E], the IC50 with A549 (lung carcinoma) (setting [14]) was 0.53 µM; in [1] (setting [15]) it was 0.4 µM; in data set [2] (setting [16]) it was 0.55 µM; in [3] (Homo sapiens) it was 0.43 µM; in data set [8] it was 0.4 to 1 µM.
caseamembrin S [Compound 16]: the IC50 in the data set with A549 (lung carcinoma) (setting [10]) was found to be 0.58 µM; in data set [1] (setting [11]) it was 0.45 µM; in [2] (setting [12]), 0.66 µM; in data set [3] (setting [13]), 0.53 µM; in data set [7], 0.9 µM. The “accumulation of sub-G1 cells” value in the data set with MDA-MB-231 cells [4] is listed as “significant accumulations of sub-G1 cells”. In the data set with MDA-MB-231 cells [4], the “effect on cell cycle progression” value is given as “no effect on cell cycle progression”. For the same compound, in the data set with MDA-MB-231 cells [4], the “propidium iodide (PI) signals” value is “decreased unusually and dramatically in all cells”.
For the compound `C=CC(=C)CC[C@]1(C)[C@H](C)C[C@H](OC)[C@@]23C(=C[C@H](OC(=O)CC)C[C@@H]12)[C@@H](OC(C)=O)O[C@H]3OC(C)=O` [Compound 4, (2R,5S,6S,8R,9R,10S,18R,−19S)-18,19-di-O-acetyl-18,19-epoxy-6-methoxy-2-propionyloxy-cleroda-3,13(16),14-triene], the IC50 came out at 4.6 µM in the data set with A549 (lung carcinoma) (setting [10]); 4.95 µM in data set [1] (setting [11]); 4.94 µM in [2] (setting [12]); 5.19 µM in data set [3] (setting [13]); 4.92 µM in data set [7].
The corresponding values for `C=CC(=C)CC[C@]1(C)[C@H](C)C[C@H](OC(=O)CCCCCCCCC)[C@@]23C(=C[C@H](OC(C)=O)C[C@@H]12)[C@@H](OC(C)=O)O[C@H]3OC(C)=O` [Compound 9, (2R,5S,6S,8R,9R,10S,18R,19S)-2,18,19-tri-O-acetyl-18,19-epoxy-6-decanoyloxycleroda-cleroda-3,13(16),14-triene] are 40.2 µM, 20.5 µM, 31.7 µM, 19.8 µM and 39.2 µM.
In the case of `C=CC(=C)CCC1(C)C(C)CC(O)C23C(=CC(OC(=O)/C=C/C=C/CCCCC)CC12)C(OC(C)=O)OC3OC(C)=O` (stereo not drawn) [Compound 19, corymbulosin A], the IC50 in the data set with A549 (lung carcinoma) (setting [10]) stood at 0.45 µM; in data set [1] (setting [11]) it was 0.43 µM; in [2] (setting [12]), 0.44 µM; in data set [3] (setting [13]), 0.42 µM; in data set [7], 0.45 µM. The “hemolytic activity (in words)” value in data set [9] is reported as “most potent activity but only at the unusually high concentration of 500 μM”. Further, in the data set on MDA-MB-231 cells [4], the “accumulation of sub-G1 cells” value is “except with compound 19”. In addition, the “effect on cell cycle progression” value in the data set with MDA-MB-231 cells [4] is “no effect on cell cycle progression”.
